Assay [1] has as its system HT-1080. As to the kind of experiment: Antiproliferative activity against human HT-1080 cells assessed as inhibition of cell growth incubated for 24 hrs by CCK-8 assay. To be noted: for IC50: HT-1080, 24 h. The format is functional, cell-based. The gist of the method: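 HT1080 cells exposed to compound for 24 h; viability read by CCK-8; IC50 from growth inhibition.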
(Formazan colour is commonly taken as a measure of viable cells.)

For assay [2], the target named is T1, von Hippel-Lindau disease tumor suppressor/Phospholipid hydroperoxide glutathione peroxidase GPX4 (Homo sapiens) (UniProt P40337+P36969). Briefly: PROTAC activity at VHL/GPX4 in human HT-1080 cells assessed as induction of protein degradation at 0.2 uM incubated for 12 hrs in presence of MG132 and chloroquine by Western blot analysis. In kind it is cell-based. The gist of the method: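 HT1080 cells treated 12 h with degrader alongside MG132 (0.3 μM) and chloroquine (50 μM); chloroquine given as pretreatment. GPX4 detected by Western blot, band density quantified by gray-scale analysis.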
(A western blot detects proteins with antibodies after separation by electrophoresis.)

Assay [3] concerns HT-1080. Briefly: Induction of ROS accumulation in human HT-1080 cells incubated for 12 hrs by DCFH-DA staining based flow cytometry analysis. In kind it is functional, cell-based. To be noted: dose 0.25-1 µM. The procedure, abridged:
(§1)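 HT1080 cells loaded with 10 μM DCFH-DA, then treated 12 h with compound at various concentrations; intracellular ROS measured by flow cytometry. For the rescue arm, cells were pretreated 2 h with ferroptosis inhibitor Fer-1 (5 μM) and kept in its presence.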

Assay [4] has as its target T1, von Hippel-Lindau disease tumor suppressor/Phospholipid hydroperoxide glutathione peroxidase GPX4 (Homo sapiens). As to the kind of experiment: PROTAC activity at VHL/GPX4 in human HT-1080 cells assessed as induction of protein degradation at 0.2 uM measured after 12 hrs by Western blot analysis relative to control. In kind it is cell-based. The gist of the method: (§2)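 Time course in HT1080 cells at 0.2 μM compound. GPX4 detected by Western blot. Band density was quantified by gray-scale densitometry and normalized to GAPDH.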

Assay [5] has as its system HT-1080. Briefly: Induction of ROS accumulation in human HT-1080 cells at 1 uM pretreated with ferroptosis inhibitor, Fer-1 for 2 hrs followed by compound addition and further incubated for 12 hrs by DCFH-DA staining based flow cytometry analysis. In kind it is functional, cell-based. The procedure, abridged:
as §1

The target of assay [6] is T1, von Hippel-Lindau disease tumor suppressor/Phospholipid hydroperoxide glutathione peroxidase GPX4 (Homo sapiens). As to the kind of experiment: PROTAC activity at VHL/GPX4 in human HT-1080 cells assessed as induction of protein degradation at 0.2 uM measured after 6 hrs by Western blot analysis relative to control. The format is cell-based. The gist of the method: as §2

The target is the same in assay [7]. Briefly: PROTAC activity at VHL/GPX4 in human HT-1080 cells assessed as induction of protein degradation at 0.2 uM measured for 24 hrs by Western blot analysis. In kind it is cell-based. The procedure, abridged: as §2
Assay [8] concerns the target von Hippel-Lindau disease tumor suppressor/Phospholipid hydroperoxide glutathione peroxidase GPX4 (Homo sapiens, UniProt P36969+P40337). As to the kind of experiment: (§3) PROTAC activity at VHL/GPX4 in human HT-1080 cells assessed as induction of protein degradation by Western blot analysis. The format is cell-based.
The target of assay [9] is T1, von Hippel-Lindau disease tumor suppressor/Phospholipid hydroperoxide glutathione peroxidase GPX4 (Homo sapiens). The assay is described as §3. The format is cell-based.
The target is the same in assay [10]. Briefly: PROTAC activity at VHL/GPX4 in human HT-1080 cells assessed as induction of protein degradation by measuring maximal degradation at 0.06 to 5 uM by Western blot analysis relative to control. The format is cell-based. To be noted: dose 0.06-5 µM.
The target in assay [11] is Protein cereblon/Phospholipid hydroperoxide glutathione peroxidase GPX4 (Homo sapiens, UniProt P36969+Q96SW2). As to the kind of experiment: PROTAC activity at CRBN/GPX4 (unknown origin). In kind it is protein assay.

The source made the active and inactive calls. No cut-off for these calls is given here.

T1 sequence (P36969 whole entry, looked up): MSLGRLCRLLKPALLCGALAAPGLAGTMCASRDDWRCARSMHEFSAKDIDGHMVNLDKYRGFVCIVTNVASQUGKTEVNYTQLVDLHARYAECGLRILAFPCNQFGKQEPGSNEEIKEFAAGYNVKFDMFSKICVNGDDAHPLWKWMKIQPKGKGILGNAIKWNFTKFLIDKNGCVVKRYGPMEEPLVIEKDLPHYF
T1 sequence (P40337 whole entry, looked up): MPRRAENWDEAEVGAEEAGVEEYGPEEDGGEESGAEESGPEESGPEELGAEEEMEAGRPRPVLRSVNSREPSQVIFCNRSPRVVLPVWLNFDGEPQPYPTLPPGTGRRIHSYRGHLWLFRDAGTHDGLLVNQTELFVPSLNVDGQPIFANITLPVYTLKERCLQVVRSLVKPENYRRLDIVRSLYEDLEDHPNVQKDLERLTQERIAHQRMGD
Chain of von Hippel-Lindau disease tumor suppressor/Phospholipid hydroperoxide glutathione peroxidase GPX4 (P40337 whole entry): as the sequence (P40337 whole entry, looked up) above
Chain of von Hippel-Lindau disease tumor suppressor/Phospholipid hydroperoxide glutathione peroxidase GPX4 (P36969 whole entry): as the sequence (P36969 whole entry, looked up) above
Chain of Protein cereblon/Phospholipid hydroperoxide glutathione peroxidase GPX4 (Q96SW2 whole entry): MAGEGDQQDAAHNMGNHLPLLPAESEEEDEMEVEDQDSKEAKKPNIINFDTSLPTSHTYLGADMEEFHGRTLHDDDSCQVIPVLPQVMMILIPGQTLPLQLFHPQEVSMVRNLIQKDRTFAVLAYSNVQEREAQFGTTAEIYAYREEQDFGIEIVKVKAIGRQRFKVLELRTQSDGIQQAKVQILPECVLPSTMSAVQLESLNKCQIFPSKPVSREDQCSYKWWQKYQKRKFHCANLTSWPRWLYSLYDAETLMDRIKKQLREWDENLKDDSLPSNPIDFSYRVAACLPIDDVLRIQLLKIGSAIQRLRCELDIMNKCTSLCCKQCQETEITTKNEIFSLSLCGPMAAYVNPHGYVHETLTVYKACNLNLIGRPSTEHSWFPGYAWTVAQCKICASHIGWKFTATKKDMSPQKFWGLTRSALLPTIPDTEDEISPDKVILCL
Chain of Protein cereblon/Phospholipid hydroperoxide glutathione peroxidase GPX4 (P36969 whole entry): as the sequence (P36969 whole entry, looked up) above

As a reminder, the IC50 is the concentration that gives 50% inhibition. Take `Cc1ncsc1-c1ccc(CNC(=O)[C@@H]2C[C@@H](O)CN2C(=O)[C@@H](NC(=O)CCOc2ccc(C(c3ccc(Cl)cc3)N3CCN(C(=O)c4noc(C)c4[N+](=O)[O-])CC3)cc2)C(C)(C)C)cc1` (stereo not given in full): the IC50 in the assay on HT-1080 [1] stood at 2.17 µM.
Take `Cc1ncsc1-c1ccc(CNC(=O)[C@@H]2C[C@@H](O)CN2C(=O)[C@@H](NC(=O)CCCOc2ccc(C(c3ccc(Cl)cc3)N3CCN(C(=O)c4noc(C)c4[N+](=O)[O-])CC3)cc2)C(C)(C)C)cc1` (stereo not given in full): the inhibition entry in the assay on HT-1080 [1] was “inactive”.
For the molecule `Cc1ncsc1-c1ccc(CNC(=O)[C@@H]2C[C@@H](O)CN2C(=O)[C@@H](NC(=O)COCCOc2ccc(C(c3ccc(Cl)cc3)N3CCN(C(=O)c4noc(C)c4[N+](=O)[O-])CC3)cc2)C(C)(C)C)cc1` (stereo not given in full), the IC50 in the assay with HT-1080 [1] stood at 1.83 µM.
With `Cc1ncsc1-c1ccc(CNC(=O)[C@@H]2C[C@@H](O)CN2C(=O)[C@@H](NC(=O)CCCCCCCOc2ccc(C(c3ccc(Cl)cc3)N3CCN(C(=O)c4noc(C)c4[N+](=O)[O-])CC3)cc2)C(C)(C)C)cc1` (stereo not given in full), the half-maximal inhibitory concentration (IC50) in the assay with HT-1080 [1] was 1.69 µM.
The same measure, in the same setting: the same measure for `Cc1ncsc1-c1ccc(CNC(=O)[C@@H]2C[C@@H](O)CN2C(=O)[C@@H](NC(=O)CCCCCCCCCCCOc2ccc(C(c3ccc(Cl)cc3)N3CCN(C(=O)c4noc(C)c4[N+](=O)[O-])CC3)cc2)C(C)(C)C)cc1` (stereo not given in full): 2.35 µM.
On the same count and under the same terms, the same measure for `Cc1ncsc1-c1ccc(CNC(=O)[C@@H]2C[C@@H](O)CN2C(=O)[C@@H](NC(=O)COCCOCCOCCOCCOc2ccc(C(c3ccc(Cl)cc3)N3CCN(C(=O)c4noc(C)c4[N+](=O)[O-])CC3)cc2)C(C)(C)C)cc1` (stereo not given in full): 4.73 µM; for `Cc1ncsc1-c1ccc(CNC(=O)[C@@H]2C[C@@H](O)CN2C(=O)[C@@H](NC(=O)CCCCCCCCOc2ccc(C(c3ccc(Cl)cc3)N3CCN(C(=O)c4noc(C)c4[N+](=O)[O-])CC3)cc2)C(C)(C)C)cc1` (stereo not given in full): 0.767 µM.
What is called EC50 is the concentration that produces a half-maximal response. Broadly, the Emax is the maximal effect, on the per cent scale that the assay sets. For `Cc1ncsc1-c1ccc(CNC(=O)[C@@H]2C[C@@H](O)CN2C(=O)[C@@H](NC(=O)CCCCCCCCCOc2ccc(C(c3ccc(Cl)cc3)N3CCN(C(=O)c4noc(C)c4[N+](=O)[O-])CC3)cc2)C(C)(C)C)cc1` (stereo not given in full), the outcome (in [2]; with HT-1080 [5]) was inactive. Further, the Activity result with HT-1080 [3] is “Dose-Dependent Effect”; in [4], above 80%; in assay [6] it was 50%; in assay [9] it was “Dose-Dependent Effect”. The IC50 in the assay with HT-1080 [1] was found to be 0.435 µM. Moreover, the outcome in [7] was Active. Besides, the EC50 in assay [8] stood at 0.135 µM. Also, in assay [10], the Emax was found to be 86%.
For the molecule `Cc1ncsc1-c1ccc(CNC(=O)[C@@H]2C[C@@H](O)CN2C(=O)[C@@H](NC2CC3(CCN(C(=O)COc4ccc(C(c5ccc(Cl)cc5)N5CCN(C(=O)c6noc(C)c6[N+](=O)[O-])CC5)cc4)CC3)C2)C(C)(C)C)cc1` (stereo not given in full), the 50% inhibitory concentration (IC50) in the assay on HT-1080 [1] amounted to 1.35 µM.
In the case of `Cc1ncsc1-c1ccc(CNC(=O)[C@@H]2C[C@@H](O)CN2C(=O)[C@@H](NC(=O)CCCCOc2ccc(C(c3ccc(Cl)cc3)N3CCN(C(=O)c4noc(C)c4[N+](=O)[O-])CC3)cc2)C(C)(C)C)cc1` (stereo not given in full), in the assay on HT-1080 [1], the IC50 turned out to be 1.54 µM.
`Cc1ncsc1-c1ccc(CNC(=O)[C@@H]2C[C@@H](O)CN2C(=O)[C@@H](NC(=O)CCCCCCOc2ccc(C(c3ccc(Cl)cc3)N3CCN(C(=O)c4noc(C)c4[N+](=O)[O-])CC3)cc2)C(C)(C)C)cc1` (stereo not given in full): in the assay on HT-1080 [1], the IC50 worked out at 1.36 µM.
As to `Cc1ncsc1-c1ccc(CNC(=O)[C@@H]2C[C@@H](O)CN2C(=O)[C@@H](NC(=O)COCCOCCOCCOc2ccc(C(c3ccc(Cl)cc3)N3CCN(C(=O)c4noc(C)c4[N+](=O)[O-])CC3)cc2)C(C)(C)C)cc1` (stereo not given in full), the IC50 in the assay with HT-1080 [1] came out at 3.24 µM.
With `Cc1ncsc1-c1ccc(CNC(=O)[C@@H]2C[C@@H](O)CN2C(=O)[C@@H](NC(=O)CN2CCN(CC3CCN(C(=O)COc4ccc(C(c5ccc(Cl)cc5)N5CCN(C(=O)c6noc(C)c6[N+](=O)[O-])CC5)cc4)CC3)CC2)C(C)(C)C)cc1` (stereo not given in full), the IC50 with HT-1080 [1] came out at 4.76 µM.
With `Cc1ncsc1-c1ccc(CNC(=O)[C@@H]2C[C@@H](O)CN2C(=O)[C@@H](NC(=O)COCCOCCOc2ccc(C(c3ccc(Cl)cc3)N3CCN(C(=O)c4noc(C)c4[N+](=O)[O-])CC3)cc2)C(C)(C)C)cc1` (stereo not given in full), the IC50 in the assay with HT-1080 [1] amounted to 2.07 µM.
Take `Cc1ncsc1-c1ccc(CNC(=O)[C@@H]2C[C@@H](O)CN2C(=O)[C@@H](NC(=O)CCCCCCCCCCOc2ccc(C(c3ccc(Cl)cc3)N3CCN(C(=O)c4noc(C)c4[N+](=O)[O-])CC3)cc2)C(C)(C)C)cc1` (stereo not given in full): in the assay with HT-1080 [1], the IC50 was 0.889 µM.
Take `Cc1ncsc1-c1ccc(CNC(=O)[C@@H]2C[C@@H](O)CN2C(=O)[C@@H](NC(=O)COc2ccc(C(c3ccc(Cl)cc3)N3CCN(C(=O)c4noc(C)c4[N+](=O)[O-])CC3)cc2)C(C)(C)C)cc1` (stereo not given in full): the IC50 in the assay on HT-1080 [1] amounted to 2.14 µM.
With `Cc1ncsc1-c1ccc(CNC(=O)[C@@H]2C[C@@H](O)CN2C(=O)[C@@H](NC(=O)CCCCCOc2ccc(C(c3ccc(Cl)cc3)N3CCN(C(=O)c4noc(C)c4[N+](=O)[O-])CC3)cc2)C(C)(C)C)cc1` (stereo not given in full), the IC50 with HT-1080 [1] came out at 2.29 µM.
Turning to `Cc1ncsc1-c1ccc([C@H](C)NC(=O)[C@@H]2C[C@@H](O)CN2C(=O)[C@@H](NC(=O)CCCCCCCCCOc2ccc(C(c3ccc(Cl)cc3)N3CCN(C(=O)c4noc(C)c4[N+](=O)[O-])CC3)cc2)C(C)(C)C)cc1` (stereo not given in full), the IC50 in the assay with HT-1080 [1] is 1.21 µM.
Take `Cc1onc(C(=O)N2CCN(C(c3ccc(Cl)cc3)c3ccc(Cl)cc3)CC2)c1[N+](=O)[O-]`: the IC50 in the assay on HT-1080 [1] was 0.153 µM.
Take `Cc1ncsc1-c1ccc(CNC(=O)[C@@H]2C[C@@H](O)CN2C(=O)[C@@H](NC(=O)C2CCN(CC3CCN(C(=O)COc4ccc(C(c5ccc(Cl)cc5)N5CCN(C(=O)c6noc(C)c6[N+](=O)[O-])CC5)cc4)CC3)CC2)C(C)(C)C)cc1` (stereo not given in full): the IC50 in the assay with HT-1080 [1] was found to be 4.45 µM.
In the case of `O=C1CCC(N2C(=O)c3cccc(NCCOCCOCCOCCn4cc(COc5ccc(N(C(=O)CCl)C(C(=O)NCCc6ccccc6)c6cccs6)cc5Cl)nn4)c3C2=O)C(=O)N1` (stereo not given), the EC50 in assay [11] came to 0.2 µM.

Values taken from ChEMBL document CHEMBL5344461, “ZX703: A Small-Molecule Degrader of GPX4 Inducing Ferroptosis in Human Cancer Cells” (ACS Med Chem Lett, 2024).
